From PubChem BioAssay
Active and inactive are the calls of the source.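 How the source made its calls, unless noted: active means fluorescence slope after compound addition differing from the mean of all screened samples at 99.7% confidence, in either direction; inactive means the rest.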

Experiments:
[1] = inhibitors of TNFa-induced NFkB p65 translocation, primary screen, imaging, HUVEC, MLSMR starter and 10KST1 sets (AID 438;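 active means inhibition above 20% together with a positive visual image hit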;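 further: compound added about 3h40 before a 20 min TNFalpha stimulation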;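 on inhibition: signal is the nuclear over cytoplasmic p65 intensity ratio per well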); conditions: HUVEC TNFa-induced p65 nuclear translocation; cell count: measured here: nuclei count (cytotoxicity indicator), at 2.08 µM; inhibition: at 2 µM, stronger effect = higher value, 0% TNFa-plus-vehicle, 100% no-TNFa wells
[2] = inhibitors of mutant huntingtin aggregation, primary screen, imaging, exon1htt(103Q)mCFP cells, high-content imaging (AID 483;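 active means visual image review flags a hit and inhibition of aggregation exceeds 20%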;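 further: compound exposure lasted 3 days before fixation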;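 on nuclei count: percent of the per-plate median nuclei count of sample wells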); conditions: exon1htt(103Q)mCFP cell line, aggregate imaging, at 2 µM; inhibition of aggregation: stronger effect = higher value; nuclei count: measured here: cell count, toxicity
[3] = inhibitors of E-selectin induction by TNFa, primary screen, imaging, HUVEC, immunofluorescence, MLSMR starter and 10KST1 sets (AID 487;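 active means visually confirmed hit in the image check and inhibition above 20%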;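 on inhibition: signal is fraction of cell area covered by stained E-selectin grains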;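 on nuclei count: 100% = median nuclei count of all wells on the same plate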); conditions: HUVEC TNFalpha-induced E-selectin immunofluorescence imaging, at 2 µM; inhibition: stronger effect = higher value; nuclei count: measured here: cell number, toxicity
[4] = biological target: Voltage-gated potassium channel subunit beta-2 (Rattus norvegicus) (UniProt P62483); test: KvBeta enzyme negative modulators, primary screen, biochemical, NADPH fluorescence (AID 622;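 active means fluorescence slope higher than the sample average by over 3 SD, cut at about -0.22 in these data, passing the limit was not always enough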;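 further: slope of raw intensity against log time taken from 70 to 1610 s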); conditions: recombinant KvBeta, 4-cyanobenzaldehyde reduction, at 10 µM, stronger effect = higher value
[5] = biological target: Voltage-gated potassium channel subunit beta-2 (Rattus norvegicus) (UniProt P62483); test: KvBeta positive modulators, primary screen, biochemical, NADPH fluorescence (AID 623;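 active means NADPH fluorescence slope more negative than the mean of all samples by about 3 SD, 99.7% confidence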;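 further: fluorescence intensity change per second fitted from 20 to 320 s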); conditions: Recombinant KvBeta, NADPH fluorescence decrease slope, 10 min; at 10 µM; stronger effect = lower value
[6] = biological target: Alpha-2C adrenergic receptor (Homo sapiens) (UniProt P18825); test: modulators of alpha2C/GIRK thallium flux, primary screen, cell-based, HEK293 alpha2C/GIRK1/2 (AID 624); conditions: thallium flux BTC fluorescence, at 10 µM, actives lie on both sides;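 further: slope of fluorescence ratio to pre-addition baseline per second over 15 to 24 s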
[7] = inhibitors of larval lipid processing in zebrafish, primary screen, whole organism, PED6 fluorescence, gall bladder and intestine (AID 686;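 active means a full or partial loss of lipid-probe fluorescence in the fish gall bladder, intestine or both, judged by eye; inactive means no fluorescence loss, or compound toxic to the fish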;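 further: larvae 5 to 7 days old with five fish per well; signal comes from phospholipase A2 cleavage of quenched PED6 carried via bile; overnight exposure to compound and PED6 before scoring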); conditions: Zebrafish larvae PED6 lipid processing, fluorescence scoring; screened at 20 µM (by protocol)
In short: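 Test system – live zebrafish larvae aged 5-7 days, whole organism · Buffer or medium – E3 fish medium · Reagent – quenched phospholipase substrate PED6, 100 nM final, ingested by larvae · Doses – 20 µM single dose · Incubation – overnight compound and PED6 incubation · Technique – visual fluorescence microscopy scoring of gall bladder, gut · Read-out basis – visual per-well fluorescence inhibition score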

[8] = inhibitors of Sendai virus-induced IRF3 signaling, primary screen, TLR/RLR signaling modifier project, cell-based, Sendai virus stimulus, luciferase, 10K MLSCN set (AID 602276;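 active means inhibition at or above 50% at 10 µM; inactive means inhibition below 50%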;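 further: firefly luciferase from ISG56 promoter only with Renilla not read in this screen; 0% = Sendai virus plus DMSO and 100% = medium plus DMSO without virus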); conditions: HEK293 RL24 IRF3 luciferase reporter, at 10 µM, stronger effect = higher value
[9] = inhibitors of poly I:C-induced TLR3 signaling, primary screen, cell-based, poly I:C stimulus, luciferase, 10K MLSCN set (AID 602277;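 active means inhibition of the reporter signal at or above 50%; inactive means inhibition below 50%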); conditions: HEK293-TLR3 RL24 IRF3 luciferase reporter, at 10 µM, stronger effect = higher value

Chain of Alpha-2C adrenergic receptor (Homo sapiens) (P18825 whole entry, looked up): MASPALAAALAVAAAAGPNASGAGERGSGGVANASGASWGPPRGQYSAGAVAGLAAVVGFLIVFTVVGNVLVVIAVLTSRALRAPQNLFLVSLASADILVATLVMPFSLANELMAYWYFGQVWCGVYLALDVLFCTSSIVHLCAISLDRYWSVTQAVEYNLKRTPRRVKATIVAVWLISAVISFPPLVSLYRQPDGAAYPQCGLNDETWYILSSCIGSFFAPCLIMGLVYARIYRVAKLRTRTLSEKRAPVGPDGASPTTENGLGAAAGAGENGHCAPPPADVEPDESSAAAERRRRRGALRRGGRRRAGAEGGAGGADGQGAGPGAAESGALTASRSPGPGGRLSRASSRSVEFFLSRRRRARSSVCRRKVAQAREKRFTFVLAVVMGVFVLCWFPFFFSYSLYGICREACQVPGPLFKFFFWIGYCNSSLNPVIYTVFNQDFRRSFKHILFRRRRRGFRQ
Chain of Voltage-gated potassium channel subunit beta-2 (Rattus norvegicus) (P62483 whole entry, looked up): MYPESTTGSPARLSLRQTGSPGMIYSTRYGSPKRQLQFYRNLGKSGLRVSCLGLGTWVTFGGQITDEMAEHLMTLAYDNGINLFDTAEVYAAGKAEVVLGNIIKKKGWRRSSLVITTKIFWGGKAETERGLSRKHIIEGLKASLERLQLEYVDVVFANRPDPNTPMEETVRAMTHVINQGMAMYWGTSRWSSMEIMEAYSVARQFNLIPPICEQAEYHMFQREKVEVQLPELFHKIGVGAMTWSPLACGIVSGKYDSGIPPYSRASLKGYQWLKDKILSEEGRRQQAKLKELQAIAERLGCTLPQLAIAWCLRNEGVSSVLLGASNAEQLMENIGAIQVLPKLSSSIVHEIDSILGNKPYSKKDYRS

Structure (SMILES) | cell count [1] | inhibition [1] | inhibition of aggregation [2] | nuclei count [2] [%] | inhibition [3] | nuclei count [3] [%] | fluorescence slope [4] | NADPH fluorescence slope [5] | slope [6] | outcome [7] | inhibition [8] | inhibition [9]
CCCCN1CN(S(=O)(=O)c2cccs2)c2nc3ccccc3nc21 | 253 | -13% (inactive) | 0.5% (inactive) | 83.1 | 0.2% (inactive) | 91.6 | -0.393 (inactive) | -5.6e-05 (inactive) | 0.00634 (inactive) | inactive | -4.14% (inactive) | -4.36% (inactive)
COCCCN1C(=O)C(O)=C(C(C)=O)C1c1ccccn1 (configuration not stated) | 686 | -1.7% (inactive) | -2% (inactive) | 116 | -38.3% (inactive) | 116 | -0.399 (inactive) | -6.2e-05 (inactive) | 0.00486 (inactive) | active; weak signal in gallbladder only | 12.4% (inactive) | 14.4% (inactive)
Cc1onc(-c2ccccc2)c1C(=O)NCCN1CCOCC1 | 387 | 5% (inactive) | -14% (inactive) | 129 | 9.3% (inactive) | 93.5 | -0.38 (inactive) | -2.2e-05 (inactive) | 0.0053 (inactive) | inactive | 0.171% (inactive) | 0.994% (inactive)
Cc1ccc(C(=O)Nc2c(C(=O)N3CCOCC3)cnn2-c2ccccc2)cc1 | 354 | 5.4% (inactive) | -0.9% (inactive) | 102 | -6.5% (inactive) | 105 | -0.321 (inactive) | -3.7e-05 (inactive) | 0.00471 (inactive) | inactive | 14% (inactive) | 15.4% (inactive)
COc1cc(CO)cc(-c2cc(CO)cc(OC)c2OC)c1OC | 547 | 3.5% (inactive) | 19.5% (inactive) | 76.2 | 49.8% (inactive) | 60.6 | -0.367 (inactive) | -5.9e-05 (inactive) | 0.00523 (inactive) | inactive | 11.3% (inactive) | 15.6% (inactive)
CCOc1ccc(NC(=O)COC(=O)Cn2cnnn2)cc1OCC | 373 | -19.6% (inactive) | 11.4% (inactive) | 57.8 | 33.9% (inactive) | 72.6 | -0.468 (inactive) | -2.6e-05 (inactive) | 0.00481 (inactive) | inactive | 10.8% (inactive) | 9.82% (inactive)
Cc1nn(Cc2ccccc2)c2c1C(c1ccncc1)C(C#N)=C(N)O2 (configuration not stated) | 273 | -1.3% (inactive) | 17.9% (inactive) | 62.3 | -58.9% (inactive) | 97.3 | -0.381 (inactive) | -5.9e-05 (inactive) | 0.0052 (inactive) | inactive | 2.54% (inactive) | 0.489% (inactive)
CCC(c1nnc(SCC(=O)Nc2ccc(C(=O)Nc3ccccc3OC)cc2)o1)N(C)C (configuration not stated) | 464 | 2.9% (inactive) | -11.7% (inactive) | 102 | -70.6% (inactive) | 90.3 | -0.442 (inactive) | -7.1e-06 (inactive) | 0.00416 (inactive) | inactive | -5.51% (inactive) | 98.3% (active)
CCC1(C)Cc2c(sc3nc(SCC(=O)O)[nH]c(=O)c23)CO1 (configuration not stated) | 549 | -14.6% (inactive) | -5% (inactive) | 114 | -41% (inactive) | 104 | -0.391 (inactive) | -1.8e-05 (inactive) | 0.00549 (inactive) | inactive | 1.92% (inactive) | 7.26% (inactive)
CCOC(=O)c1c(N)c(C#N)nn1-c1ccccc1C(=O)OC | 516 | -3.6% (inactive) | 30.5% (inactive) | 81 | -41.6% (inactive) | 101 | -0.364 (inactive) | -4.6e-05 (inactive) | 0.00521 (inactive) | inactive | 9.81% (inactive) | 20.2% (inactive)
O=C(NCC(=O)N(c1cccnc1)C(C(=O)NC1CCCCC1)c1cccnc1)c1ccco1 (configuration not stated) | 424 | 6.8% (inactive) | 6.3% (inactive) | 109 | -37.8% (inactive) | 110 | -0.39 (inactive) | -5.1e-05 (inactive) | 0.00388 (inactive) | inactive | 9.81% (inactive) | 6.29% (inactive)
Cc1ccc(NC(=O)COC(=O)c2ccn(C)n2)cc1 | 521 | -2.1% (inactive) | -15.4% (inactive) | 89.1 | -28.3% (inactive) | 109 | -0.39 (inactive) | 1.1e-05 (inactive) | 0.0046 (inactive) | inactive | 17.1% (inactive) | 22.3% (inactive)
O=C(CSc1nc2ccccc2c(=O)n1Cc1ccco1)NCc1ccccc1 | 399 | -6.1% (inactive) | 1.9% (inactive) | 87.8 | -6.6% (inactive) | 103 | -0.439 (inactive) | -4.9e-05 (inactive) | 0.0067 (inactive) | inactive | 19.4% (inactive) | 9.86% (inactive)
O=C(c1ccc(S(=O)(=O)N2CCC(c3nc4ccccc4s3)CC2)cc1)N1CCOCC1 | 689 | -2.9% (inactive) | -25% (inactive) | 109 | -80.2% (inactive) | 116 | -0.392 (inactive) | -9.6e-07 (inactive) | 0.00693 (inactive) | inactive | -8.58% (inactive) | 3.6% (inactive)
O=C(NCCN1CCOCC1)c1ccc(CS(=O)(=O)Cc2ccccc2F)o1 | 536 | -21.6% (inactive) | -10.5% (inactive) | 94.3 | -69.5% (inactive) | 108 | -0.453 (inactive) | -5.9e-05 (inactive) | 0.00503 (inactive) | inactive | 11.2% (inactive) | 9.56% (inactive)
COc1ccc(OC)c(NC(=O)C23CCC(C)(C(=O)C2)C3(C)C)c1 (configuration not stated) | 512 | -4.8% (inactive) | 4.8% (inactive) | 98.5 | -103% (inactive) | 125 | -0.455 (inactive) | -0.00015 (inactive) | 0.00548 (inactive) | inactive | 12.9% (inactive) | 26.7% (inactive)
CN(Cc1ccc(-n2cccn2)cc1)C(=O)c1cnn2c1NC(c1ccco1)CC2C(F)(F)F (configuration not stated) | 326 | 9.3% (inactive) | -30.3% (inactive) | 115 | -100% (inactive) | 120 | -0.509 (inactive) | -4e-05 (inactive) | 0.00457 (inactive) | inactive | 8.13% (inactive) | 5.75% (inactive)
CCOc1ccccc1C(=O)Nn1c(C2CCC2)nc2ccccc2c1=O | 292 | -14% (inactive) | -21.7% (inactive) | 7.3 | -38.2% (inactive) | 98.8 | -0.467 (inactive) | -5.5e-05 (inactive) | 0.00459 (inactive) | inactive | 20.9% (inactive) | 37.7% (inactive)
Cc1ccc(NC(=O)c2ccco2)c(NC(=O)CN2C(=O)c3ccccc3C2=O)c1 | 402 | -7.3% (inactive) | 6.5% (inactive) | 90.3 | -162% (inactive) | 155 | -0.466 (inactive) | -1.3e-05 (inactive) | 0.00456 (inactive) | inactive | 0.0738% (inactive) | -0.596% (inactive)
COc1ccc(OC)c(N(CC(=O)Nc2cccnc2)S(=O)(=O)c2ccc(OC)c(OC)c2)c1 | 722 | 7.9% (inactive) | -6.2% (inactive) | 97 | -37.3% (inactive) | 94.1 | -0.456 (inactive) | -5.3e-05 (inactive) | 0.00497 (inactive) | inactive | 18.6% (inactive) | 21.4% (inactive)
CCCn1nnc(NCc2ccc(OCc3cccs3)c(OC)c2)n1 | 226 | -5.8% (inactive) | 7.5% (inactive) | 90 | -51.4% (inactive) | 99 | -0.467 (inactive) | -3.7e-05 (inactive) | 0.00561 (inactive) | inactive | 8.88% (inactive) | 6.19% (inactive)
Cc1cc(NC(=O)C(C)(C)C)no1 | 507 | -8.7% (inactive) | -18% (inactive) | 118 | -50.6% (inactive) | 124 | -0.29 (inactive) | -1.1e-05 (inactive) | 0.005 (inactive) | inactive | 16.1% (inactive) | 20.8% (inactive)
COc1nc(-c2ccc(Cl)cc2)ccc1-c1noc(-c2ccncc2)n1 | 332 | 1.5% (inactive) | -4.2% (inactive) | 97.5 | -31.6% (inactive) | 114 | -0.223 (inactive) | -1.2e-07 (inactive) | 0.00449 (inactive) | inactive | 6.3% (inactive) | -7.25% (inactive)
CC(C)OC(=O)c1cc(NC(=O)C2C3CCC(O3)C2C(=O)O)cc(C(=O)OC(C)C)c1 (configuration not stated) | 418 | 4.2% (inactive) | 7.3% (inactive) | 108 | -49.1% (inactive) | 113 | -0.454 (inactive) | -5.2e-05 (inactive) | 0.00511 (inactive) | inactive | 20.3% (inactive) | 13.2% (inactive)
Cc1ccc2nc(C3CCN(CC(=O)N4CCCCCC4)CC3)[nH]c2c1 | 579 | -13.8% (inactive) | 2.2% (inactive) | 101 | -39.2% (inactive) | 111 | -0.453 (inactive) | -5.8e-05 (inactive) | 0.00562 (inactive) | active; weak signal in gallbladder and intestine | 8.23% (inactive) | 13.7% (inactive)
O=C(Cc1cccs1)N(c1ccccc1)C1C=CS(=O)(=O)C1 (configuration not stated) | 294 | 4.2% (inactive) | -21.3% (inactive) | 110 | 8.4% (inactive) | 88.2 | -0.376 (inactive) | -5.4e-05 (inactive) | 0.0046 (inactive) | inactive | 10.7% (inactive) | 15.6% (inactive)
